EC90 and EC50 data for 17 compounds are collected here from ChEMBL document CHEMBL4396965.

SMILES strings stand for the structures. pEC50: −log10 of the molar value.

One assay concerns H1N1 subtype. Briefly: (§1) Antiviral activity against Influenza A virus (H1N1) harboring PR8-GLuc infected in human A549 cells assessed as reduction in virus-induced cytopathic effect treated post viral infection for 1 hr by luciferase reporter gene assay. The class given is functional, cell-based.
Details: not given
In outline:
(§2)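 A549 cells seeded 40,000/well, incubated overnight 37 °C 5% CO2, then infected with PR8-GLuc (H1N1) at 0.1 MOI for 1 h; unbound virus removed by two acidic (PBS pH 2.2) and three neutral (PBS pH 7.4) washes. Initial screen at one concentration below maximum non-toxic concentration; those reaching 50% inhibition retested in dose response for EC50 and EC90.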
As a reminder, the EC90 is the concentration at which the effect reaches the 90% level. As to `O=C(O)[C@H]1C2CCC(CC2)[C@@H]1Nc1nc(-c2c[nH]c3ncc(F)cc23)ncc1F` [PIMODIVIR], the EC90 is 0.027 µM.

System in a further assay: not listed separately
The description is as §1. The settings on record: A549, 1 h. The class given is functional, cell-based, H1N1 subtype. A digest of the protocol:
as §2
As a reminder, the pEC50 is −log10 of the EC50, conventionally taken in molar units. As for `O=C(O)[C@H]1C2C=CC(CC2)[C@@H]1c1nnc2c(F)cnc(-c3c[nH]c4ncc(F)cc34)n12` (stereo partly drawn), the negative-log EC50 (pEC50) was less than 4.40.
For the compound `O=C(O)[C@H]1C2C=CC(CC2)[C@@H]1Nc1nc(-c2n[nH]c3ncc(F)cc23)nc2ccsc12` (stereo partly drawn), the pEC50 is 7.38.
The same measure, in the same setting: the value for `O=C(O)[C@H]1C2C=CC(C2)[C@@H]1Nc1nc(-c2c[nH]c3ncc(F)cc23)ncc1F` (stereo partly drawn) was 7.30; that for `O=C(O)[C@H]1C2C=CC(CC2)[C@@H]1Nc1nc(-c2c[nH]c3ncc(F)cc23)nc2ccsc12` (stereo partly drawn) was 7.77.
On the same count and under the same terms, the value for `O=C(O)[C@H]1C2CCC(CC2)[C@@H]1Nc1nc(-c2c[nH]c3ncc(F)cc23)ncc1F` [PIMODIVIR] was 8.40.
For the compound `O=C(O)[C@H]1C2C=CC(CC2)[C@@H]1Nc1nc(-c2c[nH]c3ncc(F)cc23)nc2sccc12` (stereo partly drawn), the negative logarithm of the EC50 (pEC50) was 8.19.
Still for that read-out and setting: the value for `Cc1csc2c(N[C@H]3C4C=CC(CC4)[C@@H]3C(=O)O)nc(-c3c[nH]c4ncc(F)cc34)nc12` (stereo partly drawn) was 7.54.
Same read-out and setting: the value for `Cc1cc2nc(-c3c[nH]c4ncc(F)cc34)nc(N[C@H]3C4C=CC(CC4)[C@@H]3C(=O)O)c2s1` (stereo partly drawn) was 7.57.
The same measure, in the same setting: the value for `O=C(O)[C@H]1C2CCC(C3CC32)[C@@H]1Nc1nc(-c2c[nH]c3ncc(F)cc23)ncc1F` (stereo partly drawn) was 7.30; that for `O=C(O)C12CC3CC(CC(Nc4nc(-c5c[nH]c6ncc(F)cc56)ncc4F)(C3)C1)C2` was 6.02; that for `O=C(O)[C@H]1C2C=CC(CC2)[C@@H]1Nc1nc(-c2c[nH]c3ncc(F)cc23)ncc1F` (stereo partly drawn) was 8.15.
`Cn1cnc2c(N[C@H]3C4C=CC(CC4)[C@@H]3C(=O)O)nc(-c3c[nH]c4ncc(F)cc34)nc21` (stereo partly drawn): the pEC50 is 6.40.
The same measure, in the same setting: the value for `O=C(O)[C@H]1C2C=CC(CC2)[C@@H]1Nc1nc(-c2n[nH]c3ncc(F)cc23)ncc1F` (stereo partly drawn) was 7.80; that for `Cn1cnc2nc(-c3c[nH]c4ncc(F)cc34)nc(N[C@H]3C4C=CC(CC4)[C@@H]3C(=O)O)c21` (stereo partly drawn) was less than 5.00; that for `O=C(O)[C@H]1C2C=CC(CC2)[C@@H]1Nc1nc2cnc(-c3c[nH]c4ncc(F)cc34)nc2s1` (stereo partly drawn) was less than 4.00.
The same measure, in the same setting: the value for `O=C(O)[C@H]1C2C=CC(CC2)[C@@H]1Nc1cc2nncn2c(-c2c[nH]c3ncc(F)cc23)n1` (stereo partly drawn) was 6.17.
Same read-out and setting: the value for `O=C(O)[C@H]1C2C=CC(CC2)[C@@H]1Nc1nc(-c2n[nH]c3ncc(F)cc23)nc2sccc12` (stereo partly drawn) was 7.92.
